Data set [1] has as its target T1, granuphilin C2A domain (Homo sapiens, UniProt Q96C24).
T1 sequence (Q96C24 352-488): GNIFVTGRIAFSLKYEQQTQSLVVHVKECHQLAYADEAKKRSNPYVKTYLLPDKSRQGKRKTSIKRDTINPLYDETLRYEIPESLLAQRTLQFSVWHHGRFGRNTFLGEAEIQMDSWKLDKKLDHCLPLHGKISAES
Nature of the data set: Intrinsic Trp fluorescence titration of IP6 or IP3 into free C2A domain. The class given is binding.

Data set [2] has as its target T1, granuphilin C2A domain. Description: FRET competition binding assay: IP6 titrated into vesicle-bound C2A. The conditions noted are these: 125 μM accessible lipid, 1 μM C2A.
Data set [3] has as its target T2, granuphilin C2B domain (Homo sapiens, UniProt Q96C24). Nature of the data set: FRET competition binding assay: IP6 titrated into vesicle-bound C2B. Summed up: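 Human C2B domain (Glu487–Leu671, E. coli-expressed, freed from GST by thrombin) at 1 μM, premixed with liposomes (125 μM total accessible lipid) in 140 mM KCl, […], 0.5 mM MgCl2, 25 mM HEPES pH 7.4 with 100 μM EDTA, 25 °C. IP6 titrated; acceptor emission at 520 nm (excitation 284 nm, 10-s average), dilution-corrected, lipid-only blank subtracted.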

Data set [4] deals with T1, granuphilin C2A domain. Description: Qualitative reversal of protein-to-membrane FRET by IP6. Type of data set: binding. As to conditions: 8 mM IP6, all lipid compositions tested. The gist of the method:
(§1)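 Emission spectra recorded at 25 °C (excitation 284 nm) of vesicles bearing dansyl-PE acceptor (125 μM total accessible lipid) in KCl/NaCl/MgCl2/HEPES pH 7.4 buffer with 100 μM EDTA or 1 mM CaCl2. […] Each addition followed by 40 s stirred equilibration. Dansyl emission near 510 nm read; spectra dilution-corrected.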

Data set [5] concerns the target T2, granuphilin C2B domain. The description is as above. The class given is binding. The conditions noted are these: 8 mM IP6, all lipid compositions tested. The gist of the method: as §1
Data set [6] has as its target T1, granuphilin C2A domain. Description: Membrane dissociation kinetics on rapid addition of high IP6. Type of data set: binding. As to conditions: 8 mM IP6 rapidly added; biexponential.
Data set [7] in a line: Stopped-flow FRET association and dissociation kinetics. The class given is binding. The conditions noted are these: 0.3 μM protein, 75 μM total accessible lipid. The gist of the method: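 Association run by stopped-flow at 25 °C in assay buffer with 100 μM EDTA: 0.3 μM domain rapidly mixed with liposomes (75 μM total accessible lipid, after mixing). Excitation 284 nm, dansyl emission through a 475-nm longpass filter, data within 1 ms dead time discarded. Single-exponential fit gives kobs; traces averaged over 9–12 mixing events, ≥3 replicates.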

The nature of data set [8]: Stopped-flow FRET association and dissociation kinetics. Type of data set: binding. As to conditions: 0.3 μM protein, 75 μM total accessible lipid. The gist of the method: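 Stopped-flow measurements at 25 °C in assay buffer with 100 μM EDTA; excitation 284 nm, dansyl emission through a 475-nm longpass filter, first 1 ms discarded. For association, 0.3 μM domain was mixed with liposomes (75 μM total accessible lipid, after mixing), and a single-exponential fit gave kobs. For dissociation, pre-bound complexes were mixed with equal volume of 4-fold excess unlabeled vesicles, and an exponential decay fit gave koff. kon was derived from kobs and koff; ≥3 replicates.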
The source holds these as a separate data set.

The nature of data set [9]: Qualitative protein-to-membrane FRET. The class given is binding. As to conditions: 1 μM domain, 125 μM total accessible lipid. Summed up: as §1
Data set [10] in a line: Qualitative protein-to-membrane FRET. As to conditions: 1 μM domain, 125 μM total accessible lipid. Type of data set: binding. The gist of the method: as §1
This is another data set of the same source.

Data set [11] in a line: Qualitative protein-to-membrane FRET. As to conditions: 1 μM domain, 125 μM total accessible lipid. The class given is binding. The gist of the method:
as §1
This is another data set of the same source.

Data set [12] in a line: Qualitative protein-to-membrane FRET. Type of data set: binding. As to conditions: PS and PI replaced with PG; 1 μM domain. Summed up:
as §1

Structures can show the parent of a compound that is named as a salt.

By Ki is commonly meant a dissociation constant, usually derived from enzyme kinetics or from competition with a known ligand. A lower Ki goes with higher affinity. As for `O=P(O)(O)O[C@@H]1[C@H](O)[C@H](O)[C@@H](OP(=O)(O)O)[C@H](OP(=O)(O)O)[C@H]1O` [IP3, D-myo-inositol-1,4,5-triphosphate tripotassium salt], at granuphilin C2A domain [1], affinity was put at a Ki of 80 ± 30 µM and the “fold less tight binding of IP3 than IP6 to C2A” value is ~ 40 fold.
As a reminder, the IC50 is the concentration at which inhibition is half-maximal. A lower IC50 goes with higher potency. Regarding `O=P(O)(O)O[C@H]1[C@H](OP(=O)(O)O)[C@@H](OP(=O)(O)O)[C@H](OP(=O)(O)O)[C@@H](OP(=O)(O)O)[C@H]1OP(=O)(O)O` [IP6, D-myo-inositol 1,2,3,4,5,6,-hexakisphosphate dodecasodium salt], the results for the Ki at granuphilin C2A domain [1] and at granuphilin C2B domain [3] were 1.8 ± 0.1 µM and 1.9 ± 0.5 µM, respectively. For the same molecule, the IC50 at granuphilin C2A domain [2] (PC/PG/dPE vesicles) came out at 11 ± 1 µM; at granuphilin C2A domain [2] (PC/PI/dPE vesicles), 5 ± 1 µM; at granuphilin C2A domain [2] (PC/PS/dPE vesicles), 10 ± 1 µM; on granuphilin C2A domain [2] (PM(+)PIP2 vesicles, 100 μM EDTA), 1600 ± 200 µM; at granuphilin C2A domain [2] (PM(+)PIP3 vesicles), 1100 ± 100 µM; on granuphilin C2A domain [2] (PM(−)PIPx vesicles) it was 37 ± 6 µM. Besides, on granuphilin C2B domain [3], the IC50 came out at 21 ± 3 µM. For the same molecule, the “reversal of protein-to-membrane FRET (dansyl emission at 512 nm)” value on granuphilin C2A domain [4] and at granuphilin C2B domain [5] was “completely reversed” each time. Also, on granuphilin C2A domain [6], the “fold faster dissociation kinetics than by approach to equilibrium method” value is given as ~ 100 fold.

B1: C2A: human granuphilin C2A domain (Gly352 – Ser488) with C-terminal His6 tag, expressed in E. coli (protein, UniProt Q96C24 352-488, looked up, fragment)
chain: GNIFVTGRIAFSLKYEQQTQSLVVHVKECHQLAYADEAKKRSNPYVKTYLLPDKSRQGKRKTSIKRDTINPLYDETLRYEIPESLLAQRTLQFSVWHHGRFGRNTFLGEAEIQMDSWKLDKKLDHCLPLHGKISAES
modifications: C2A domain C-terminal His6 tag
In the case of B1, the figures for the kobs for association in [7] and in [8] were 190 ± 30 s⁻¹ and 150 ± 20 s⁻¹, respectively. Besides, the “protein-to-membrane FRET (dPE emission) on protein addition” value in data set [9] is “increase in dPE emission”; in data set [10], “increase in dPE emission”; in data set [11] it was “FRET was observed”; in [12], “Binding was restored”.

For the origin of these results see publication PMC4085138 (Chemistry and physics of lipids, 2013).
